Converted amounts (≈) assume the structure as drawn.
Key:
Assay type in all cases: functional
Candida albicans [1] = assay: In vitro antifungal activity against 40 strains of Candida albicans at pH 5.8; (range is from 1 to 32)
Summary of the method: (§1)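 Broth serial-dilution MIC against 40 clinical C. albicans isolates from hospitalized patients, grown in Sabouraud broth at pH 7.2 or 5.8. Cells were pre-grown 18 h at 37 °C, inoculated at 10³/mL, and read at 24 h, 37 °C. Doubling dilutions ran 0.25–256 μg/mL from a DMSO/water solution. MIC was the lowest concentration with no visible growth against a DMSO/water blank.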

Candida [2] = assay: Tested In vitro for antifungal activity against Candida species. at pH 7.2; (percent of resistant species at 256 ug/mL)
Summary of the method: (§2)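 Broth serial-dilution test in Sabouraud broth at pH 7.2 or 5.8, against 3 fresh clinical non-albicans isolates (two C. glabrata, one C. krusei). Inocula were 10³/mL, pre-grown 18 h at 37 °C. Compound was twofold-diluted over 0.25–256 µg/mL and read at 24 h, 37 °C for visible growth.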

Candida [3] = assay: Tested in vitro for antifungal activity against Candida species. at pH 5.8 (percent of resistant species at 256 ug/mL); summary of the method: as §2
Candida albicans [4] = assay: In vitro antifungal activity against 40 strains of Candida albicans at pH 5.8; summary of the method: as §1
[5] = biological target: Lanosterol 14-alpha demethylase (Candida albicans (strain SC5314 / ATCC MYA-2876) (Yeast), UniProt P10613); assay: Anticandida activity- (MIC90 compound) / (MIC90 bifonazole)
Lanosterol 14-alpha demethylase, sequence (P10613 whole entry): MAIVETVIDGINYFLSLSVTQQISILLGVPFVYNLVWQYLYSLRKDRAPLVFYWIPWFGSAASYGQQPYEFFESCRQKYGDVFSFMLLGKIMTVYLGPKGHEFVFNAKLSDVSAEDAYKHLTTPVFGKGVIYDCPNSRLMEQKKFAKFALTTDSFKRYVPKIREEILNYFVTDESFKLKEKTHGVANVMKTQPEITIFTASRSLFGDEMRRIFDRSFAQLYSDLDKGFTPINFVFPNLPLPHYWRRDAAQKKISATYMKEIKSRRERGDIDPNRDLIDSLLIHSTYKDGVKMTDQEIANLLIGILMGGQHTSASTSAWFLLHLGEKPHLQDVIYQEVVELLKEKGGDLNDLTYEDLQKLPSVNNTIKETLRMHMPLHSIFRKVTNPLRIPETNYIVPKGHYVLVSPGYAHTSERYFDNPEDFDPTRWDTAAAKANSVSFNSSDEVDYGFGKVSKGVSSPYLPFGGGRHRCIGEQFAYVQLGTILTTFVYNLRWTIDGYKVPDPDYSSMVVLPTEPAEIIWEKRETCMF

Candida albicans [6] = assay: In vitro antifungal activity against 40 strains of Candida albicans at pH 5.8; (percent of resistant species at 256 ug/mL)
Summary of the method: (§3)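 Broth serial-dilution test in Sabouraud broth at pH 7.2 or 5.8, against 40 fresh clinical C. albicans isolates from hospitalized patients. Inocula were 10³/mL, pre-grown 18 h at 37 °C in Sabouraud dextrose broth. Compound from a DMSO/water stock was twofold-diluted over 0.25–256 µg/mL. Visible growth was read at 24 h, 37 °C.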

Candida albicans [7] = assay: In vitro antifungal activity against 40 strains of Candida albicans at pH 7.2; (percent of resistant species at 256 ug/mL); summary of the method: as §3
Candida albicans [8] = assay: In vitro antifungal activity against 40 strains of Candida albicans at pH 7.2; minimum inhibitory concentration (range is from 4 to 64); summary of the method: as §1
Candida [9] = assay: Tested In vitro for antifungal activity against Candida species. at pH 7.2; (range is from 8 to 128)
Summary of the method: (§4)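 Liquid serial-dilution MIC against 3 freshly isolated clinical Candida strains (two C. glabrata, one C. krusei) in Sabouraud broth at pH 7.2 or 5.8. Inoculum was 10³/mL after 18 h pre-culture at 37 °C, read at 24 h, 37 °C. Range was 0.25–256 μg/mL. Endpoint was no visible growth versus a DMSO/water blank.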

Candida [10] = assay: Tested in vitro for antifungal activity against Candida species. at pH 5.8; range is from 4 to 16
Summary of the method: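 Fresh clinical isolates (two C. glabrata, one C. krusei) were pre-grown 18 h at 37 °C in Sabouraud dextrose broth. Broth double-dilution was run in Sabouraud broth at pH 5.8 or 7.2 over 0.25–256 µg/mL from a DMSO/water stock, with 10³/mL inoculum.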

Candida [11] = assay: Tested In vitro for antifungal activity against Candida species. at pH 7.2; summary of the method: as §4
Candida [12] = assay: Tested in vitro for antifungal activity against Candida species. at pH 5.8; summary of the method: as §4
Candida albicans [13] = assay: In vitro antifungal activity against 40 strains of Candida albicans at pH 7.2; summary of the method: as §1
Candida [14] = assay: In vitro antifungal activity against candida Spp (Candida glabrata, Candida krusei) at pH 5.8,(percent of resistant species at 256 ug/mL); summary of the method: as §2
Candida albicans [15] = assay: In vitro antifungal activity against 40 strains at pH 7.2 minimum inhibitory concentration
Summary of the method: (§5)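 Inocula were 10³/mL, pre-grown 18 h at 37 °C. MIC is the lowest concentration with no visible growth versus a DMSO/water blank at 24 h, 37 °C. The mean MIC is ΣMICi over the total strain number; MIC50/MIC90 cover 50%/90% of strains.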

Candida [16] = assay: Tested in vitro for antifungal activity against candida Spp (Candida glabrata, Candida krusei) at pH 7.2 (percent of resistant species at 256 ug/mL); summary of the method: as §2
Candida albicans [17] = assay: In vitro antifungal activity against 40 strains at pH 7.2; summary of the method: as §5
Candida [18] = assay: Tested In vitro for antifungal activity against candida Spp (Candida glabrata, Candida krusei) at pH 5.8
Summary of the method: (§6)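 Inocula were 10³/mL, pre-grown 18 h at 37 °C. MIC is the lowest concentration with no visible growth versus a blank at 24 h, 37 °C. The mean MIC is ΣMICi over the strain number; MIC50/MIC90 are also reported.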

Candida [19] = assay: Tested In vitro for antifungal activity against candida Spp (Candida glabrata, Candida krusei) at pH 7.2; summary of the method: as §6
Candida albicans [20] = assay: Tested In vitro for antifungal activity at pH 5.8
Candida albicans [21] = assay: In vitro antifungal activity against 40 strains at pH 7.2, (percent of resistant species at 256 ug/mL); summary of the method: as §3
Candida albicans [22] = assay: In vitro antifungal activity against 40 strains at pH 5.8,(percent of resistant species at 256 ug/mL); summary of the method: as §3

SMILES: CSc1ccc(-c2c[nH]cc2[C@H](c2ccc(Cl)cc2Cl)n2ccnc2)cc1
- Range (Candida albicans [1]): 32 µg/mL
- Resistance (Candida [2]): 0%
- Resistance (Candida [3]): 0%
- MIC (Candida albicans [4]): 7 µg/mL (≈ 16.9 µM)
- MIC50 (Candida albicans [4]): 4 µg/mL (≈ 9.65 µM)
- MIC90 (Candida albicans [4]): 8 µg/mL (≈ 19.3 µM)
- Ratio [5]: 3
- Resistance (Candida albicans [6]): 0%
- Resistance (Candida albicans [7]): 0%
- Range (Candida albicans [8]): 64 µg/mL
- Range (Candida [9]): 128 µg/mL
- Range (Candida [10]): 16 µg/mL
- MIC (Candida [11]): 66.6 µg/mL (≈ 161 µM)
- MIC50 (Candida [11]): 64 µg/mL (≈ 154 µM)
- MIC90 (Candida [11]): 128 µg/mL (≈ 309 µM)
- MIC (Candida [12]): 9.3 µg/mL (≈ 22.4 µM)
- MIC50 (Candida [12]): 8 µg/mL (≈ 19.3 µM)
- MIC90 (Candida [12]): 16 µg/mL (≈ 38.6 µM)
- MIC (Candida albicans [13]): 9.14 µg/mL (≈ 22.1 µM)
- MIC50 (Candida albicans [13]): 4 µg/mL (≈ 9.65 µM)
- MIC90 (Candida albicans [13]): 8 µg/mL (≈ 19.3 µM)

SMILES: CC(=O)N1CCN(c2ccc(OCC3COC(Cn4ccnc4)(c4ccc(Cl)cc4Cl)O3)cc2)CC1 (centres undefined) [KETOCONAZOLE]
- Resistance (Candida [14]): 0%
- Range (Candida albicans [15]): 2 µg/mL
- Resistance (Candida [16]): 0%
- MIC (Candida albicans [17]): 9.26 µg/mL (≈ 17.4 µM)
- MIC50 (Candida albicans [17]): 8 µg/mL (≈ 15.1 µM)
- MIC90 (Candida albicans [17]): 32 µg/mL (≈ 60.2 µM)
- MIC (Candida [18]): 6.53 µg/mL (≈ 12.3 µM)
- MIC50 (Candida [18]): 32 µg/mL (≈ 60.2 µM)
- MIC90 (Candida [18]): 128 µg/mL (≈ 241 µM)
- Range (Candida [18]): <0.25 µg/mL
- MIC (Candida [19]): 8.6 µg/mL (≈ 16.2 µM)
- MIC50 (Candida [19]): 8 µg/mL (≈ 15.1 µM)
- MIC90 (Candida [19]): 16 µg/mL (≈ 30.1 µM)
- Range (Candida [19]): 2 µg/mL
- MIC (Candida albicans [20]): 6.35 µg/mL (≈ 11.9 µM)
- Range (Candida albicans [20]): <0.25 µg/mL
- Resistance (Candida albicans [21]): 0%
- Resistance (Candida albicans [22]): 0%
